Screens deposited in PubChem by several laboratories.
C8 TRAIL sens: sensitizes caspase-8 expressing cells to TRAIL; inhibition (viability loss, TRAIL sensitization), % at 10 µM; NB7+C8 cells + TRAIL, ATPlite viability luminescence; 360,000 compounds, 1% hits;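 active = compounds causing at least 50% loss of cell viability in the single-dose screen, relative to plate controls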
NF-kB expr up: raises NF-kB expression in human neuronal cells. AID 1239. NF-kB reporter expression; stronger effect = higher value. 190,000 compounds, 1.6% hits. fold change at 12.5 µM; in the data active = fold change above about 3.3
PPC-1+TRAIL kill: PPC-1 cancer cell killing with TRAIL present | PPC-1 cells + TRAIL, ATPLite viability luminescence | cell killing (% activity), % at 4 µM or 5 µM | 220,000 compounds, 0.41% hits | AID 1443;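 active = cell killing above 50% in the first pass at 4 µM, then a duplicate retest at 5 µM averaging 50% or more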;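 also: plate controls were cells with TRAIL plus DMSO for no effect and medium-only wells lacking cells for full effect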
FLuc stim CS: affects firefly luciferase, flagging false hits in luciferase stimulation screens; P08659; ATPlite luciferase biochemical, luminescence, 10 min; 0 = ATP-free wells, 1 = DMSO control; activation factor at 10 µM; 200,000 tested, under 10 active; AID 1027;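 active = luciferase activation factor, scaled between plate controls, of at least 2 with compound at 10 µM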
Target sequence (P08659 whole entry, looked up): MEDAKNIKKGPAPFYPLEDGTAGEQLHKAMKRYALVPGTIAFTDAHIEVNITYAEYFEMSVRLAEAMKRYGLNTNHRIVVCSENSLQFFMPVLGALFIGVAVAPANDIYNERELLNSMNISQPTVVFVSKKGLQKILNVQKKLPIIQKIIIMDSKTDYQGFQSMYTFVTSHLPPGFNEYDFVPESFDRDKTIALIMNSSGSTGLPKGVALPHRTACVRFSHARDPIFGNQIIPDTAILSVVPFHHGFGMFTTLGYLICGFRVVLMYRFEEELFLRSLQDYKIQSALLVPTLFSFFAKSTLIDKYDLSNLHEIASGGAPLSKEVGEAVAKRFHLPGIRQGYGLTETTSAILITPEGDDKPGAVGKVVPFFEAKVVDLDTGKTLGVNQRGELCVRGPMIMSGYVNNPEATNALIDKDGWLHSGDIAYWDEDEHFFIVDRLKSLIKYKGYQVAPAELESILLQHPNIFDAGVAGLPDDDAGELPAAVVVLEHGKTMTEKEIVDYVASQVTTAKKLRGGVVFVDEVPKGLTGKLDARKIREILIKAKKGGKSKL
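Assay system: Luciferase/luciferin detection reagent, cell-free biochemical luciferase assay / Read-out: luciferase activation / Benchmarks: No-ATP low control, compound-free enzyme-plus-ATP high control / Medium: PBS buffer for ATP / Detection: luminescence measurement of luciferase light output / Schedule: 10 min at ambient temperature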
APP 5'UTR act: APP 5'UTR luciferase reporter activation; 190,000 compounds, 1% hits; activation, % at 2 µM; SH-SY5Y APP 5'UTR luciferase reporter, luminescence; zero percent = DMSO vehicle wells; AID 1276;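 active = activation above a set limit, based on mean plus 3 SD of controls, cut at about 140% in these data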
FLuc inhib CS: Photinus pyralis luciferase inhibition counter-screen. 200,000 compounds, 1.5% hits. inhibition, % at 10 µM. P08659. ATPLite firefly luciferase biochemical luminescence, 10 min;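 active = inhibition above about 50% when tested at 10 µM, limit read from the data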
* marks the source's active call; other numbers are inactive results; x = not tested or not shown. Hits are enriched below; roughly 2.2% of the tested compounds scored in any of these assays.

SMILES | C8 TRAIL sens | NF-kB expr up | PPC-1+TRAIL kill | FLuc stim CS | APP 5'UTR act | FLuc inhib CS
O=C(N/N=C/c1ccccn1)c1cc([N+](=O)[O-])cc([N+](=O)[O-])c1 | -5.9 | 0.8 | -0.1 | 1 | -5.2 | -2.1
Cc1cc(F)cc(-c2cc(C(=O)NCc3ccccn3)[nH]n2)c1 | -0.9 | x | x | x | x | x
CS(=O)(=O)c1ccc(Nc2nc(C(N)Cc3ccc(Cl)cc3)cs2)cc1 (stereo not given) | 0.4 | x | x | x | x | x
COc1ccccc1C(=O)COC(=O)c1ccc(N(C)C)cc1 | 30.2 | 1.04 | 33.8 | 0.6 | 141.7* | 36.0
Cc1cccc(C)c1NC(=O)C(c1ccccc1)N1CCN(C/C=C/c2ccccc2)CC1 (stereo not given) | 9.7 | x | x | x | x | x
O=[N+]([O-])c1ccc(CSc2nc3ccccc3[nH]2)cc1 | 19.9 | 2.28 | 15.1 | 0.4 | 80.6 | 64.7*
Brc1ccc(C2=NC(Cc3ccccc3)CO2)cc1 (stereo not given) | -8.1 | 3.33* | 9.8 | 1 | 61.5 | 1.9
COc1ccc(C(=O)Nc2ccc3oc(-c4cccc(F)c4)nc3c2)cc1OC | 11.5 | 1.15 | 16.3 | 1.1 | 0.9 | -6.3
CN[C@H]1C[C@H]2c3[nH]c4ccc(-c5ccc(OC)cc5)cc4c3CCN2C(=O)[C@H]1[C@H](C)O | 1.8 | x | x | x | x | x
NC(Cc1ccccc1)c1csc(Nc2nccc(C(F)(F)F)n2)n1 (stereo not given) | 26.4 | x | x | x | x | x
Cc1c(/C=N\NC(=O)C2(C)CC2(Cl)Cl)cnn1C (stereo not given) | -13.7 | 1.26 | 21.2 | 1 | 12.8 | -0.4
O=C(O)c1ccc(/C=N/NC(=O)c2ccc3c(c2)OCCO3)cc1 | 14.2 | x | x | x | x | x
CCOC(=O)c1c(C)[nH]c(C(=O)CSc2ccccc2)c1C | 32.6 | 3.64* | 22.7 | 0.7 | 160.3* | 33.9
O=C(Nc1ccccc1F)c1ccc([N+](=O)[O-])s1 | 17.2 | 3.49* | 7.9 | 1 | 13.2 | 3.7
CCc1c(C2CC2)ncn1Cc1cccc(-c2ccccc2)c1 | 15.3 | x | x | x | x | x
O=C1N/C(=N\N=C\c2ccc3ncccc3c2)SC1Cc1ccc(SC(F)F)cc1 (stereo not given) | 26.6 | 1.07 | 14.1 | 0.4 | -6.1 | 60.8*
COc1cc(C(=O)N=c2sc3ccccc3n2C)cc(OC)c1OC | 0.6 | 1.02 | 13.5 | 1 | 19.0 | -4.1
Cc1ccc(S(=O)(=O)N2CC3C(=O)C[C@@H](c4ccccc4)N(S(=O)(=O)c4cccc(Cl)c4)C3CC2c2ccccc2)cc1 (stereo not given in full) | -7.0 | x | x | x | x | x
Cc1ccc(/C(N)=N/OC(=O)c2cccc(F)c2)cc1 | 85.0* | 4.59* | 27.8 | 0.4 | 15.1 | 61.0*
CCNC(=O)C1(C)CCCN(C(=O)c2cc3ccccc3s2)C1 (stereo not given) | -13.3 | x | x | x | x | x
COc1ccc(C(=O)Nc2nnc(-c3ccco3)s2)cc1 | 59.4* | 4.82* | 46.2 | 0.4 | x | 62.4*
Cc1[nH]n(-c2ccccc2)c(=O)c1/C=N/NC(=O)c1ccc(O)cc1O | 41.7 | x | x | x | x | x
Cc1ccc(-c2nc(-c3ccncc3)no2)c(Cl)c1 | 55.4* | x | x | x | x | x
Cc1ccc2nc(Cc3ccc(N)cc3)[nH]c2c1 | 2.7 | 1.53 | -8.0 | 1 | 160.1* | -0.4
Cc1cc(N)n2nc(-c3ccccc3)cc2n1 | 77.4* | 5.38* | 68.3* | 0.1 | 118.2 | 90.6*
SMILES | C8 TRAIL sens | NF-kB expr up | PPC-1+TRAIL kill | FLuc stim CS | APP 5'UTR act | FLuc inhib CS
COc1cccc(N/C=C/C(=O)c2ccc(C)cc2)c1 | 63.5* | x | x | x | x | x
CN(C)c1ccc(CC(=O)N2CCCCC2c2cc(C(=O)Nc3ccccc3)no2)cc1 (stereo not given) | 1.7 | x | x | x | x | x
Cc1cc(C(=O)N/N=C/c2ccc(O)c(O)c2O)c(C)n1-c1ccccc1 | 36.2 | 0.8 | 24.2 | 0.3 | 35.5 | 70.1*
COc1ccc(C2=Nc3ccccc3N(C(=O)c3ccc4ncccc4c3)C2C(=O)NC(C)(C)C)cc1 (stereo not given) | 2.0 | x | x | x | x | x
CC(C)c1nnc(NC(=O)c2ccc3c(c2)OCO3)s1 | 26.3 | 4.77* | 36.2 | 0.5 | 147.9* | 51.0*
O=C(Nc1cccnc1)c1ccc([N+](=O)[O-])s1 | 14.9 | x | x | x | x | x
Oc1ccc(/C=N/Nc2ncc(Br)cn2)c(O)c1 | 51.5* | 5.01* | 17.8 | 0.8 | 18.8 | 17.9
N/C(Cc1ccc(Cl)cc1)=N\OC(=O)c1cccc2ccccc12 | 67.8* | 0.68 | 16.3 | 1 | -10.6 | -3.1
Cn1ccnc1SCC(=O)c1ccc2ccccc2c1 | 2.0 | 3.04 | 3.7 | 0.6 | 163.5* | 43.6
COc1ccccc1C(=O)Nc1nc2ccccc2s1 | 91.4* | x | x | x | x | x
OC[C@@H]1CN(Cc2ccc3c(c2)OCO3)C[C@H](n2cnc3c(N4CCN(c5ccccc5)CC4)ncnc32)O1 | 12.4 | x | x | x | x | x
O=c1c(Br)c(N2CCCCC2)cnn1-c1ccccc1 | 12.3 | 3.92* | 21.1 | 0.6 | 166.5* | 42.0
COc1ccc(NC(=O)C2(C)Cc3c(-c4ccc(N(C)C)cc4)ccnc3O2)cn1 (stereo not given) | 23.2 | x | x | x | x | x
Cn1nc(C(C)(C)C)cc1C(=O)N1CCCCC1c1cc(C(=O)Nc2ccc3c(c2)OCO3)no1 (stereo not given) | -6.8 | x | x | x | x | x
CCc1ccc(N2CC(C(=O)N3CCN(S(=O)(=O)c4cccc(F)c4)CC3)CC2=O)cc1 (stereo not given) | -3.5 | x | x | x | x | x
CCN1CCN(C2=C(NS(=O)(=O)c3ccc(NC(C)=O)cc3)C(=O)c3ccccc3C2=O)CC1 | 36.6 | x | x | x | x | x
Cn1cc([N+](=O)[O-])c(C(=O)Nc2ccc(-c3nc4ccccc4[nH]3)cc2)n1 | 9.3 | 9.53* | 3.7 | 0.8 | 50.6 | 20.1
COc1cccc(-c2nc3sc4c(c3c(=O)[nH]2)CCCCC4)c1 | 19.0 | 1.75 | 28.0 | 0.6 | 183.8* | 44.6
O=C(Nc1cccc(-n2cnnn2)c1)c1ccncc1 | 17.9 | x | x | x | x | x
Fc1cccc(Cc2c(-c3ccccc3)nc3ccc(Cl)cn23)c1 | -2.7 | x | x | x | x | x
O=C(Nc1cccc(Oc2ccccc2)c1)C1Cc2c(-c3ccco3)ccnc2O1 (stereo not given) | -4.4 | x | x | x | x | x
CC(=O)N/N=c1\sc2ccccc2n1C | -0.1 | 1.21 | 22.7 | 1.1 | 11.7 | -7.6
CCCCNC(=O)c1ccc2nc(CC)c(N(CC)CCN(C)C)n2c1 | -3.4 | x | x | x | x | x
Cc1cc(=O)[nH]c(N/N=C/c2c(C)nn(-c3ccccc3)c2C)n1 | -6.9 | 0.86 | 19.6 | 1 | -2.5 | -4.4
CCOC1=C2[C@@H](CN(S(=O)(=O)c3ccc(C)cc3)[C@H]2c2cccs2)[C@H]2C(=O)N(c3ccccc3)C(=O)[C@H]2C1 | -11.8 | x | x | x | x | x
Cc1cc(C(=O)N/N=C2\CC(=O)CC(C)(C)C2)c(C)n1-c1ccccc1 | -0.1 | 0.68 | 11.8 | 1 | 1.4 | -0.6
CC(C)(C)NC(=O)C(c1ccccc1F)n1c(=O)c(-c2ccccc2)nc2ccccc21 (stereo not given) | 19.2 | x | x | x | x | x
